In brackets after ≈: the same amount, converted by molar mass. Activity calls are given as the source filed them. The rule behind the calls is not given here.
Tests used:
Bacillus subtilis = experiment: Antibacterial activity against Bacillus subtilis 168 after 24 hrs by broth microdilution assay; type: functional; conditions: subsp. subtilis str. 168, 24 h
Summary of the method: (§1)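 Twofold serial dilutions in LB broth, inoculated to a final 1 × 10^5 to 3 × 10^5 CFU/mL. Incubation at 37 °C for 24 h. MIC read visually as the lowest concentration giving no turbidity.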

Shigella dysenteriae = experiment: Antibacterial activity against Shigella dysenteriae ATCC 13313 after 24 hrs by broth microdilution assay; type: functional, organism-based
Salmonella typhimurium = experiment: Antibacterial activity against Salmonella typhimurium ATCC 14028 after 24 hrs by broth microdilution assay; type: functional, organism-based; conditions: Salmonella enterica subsp. enterica serovar Typhimurium; summary of the method: as §1
Enterococcus faecalis = experiment: Antibacterial activity against Enterococcus faecalis FA2-2 after 24 hrs by broth microdilution assay; type: functional; summary of the method: as §1
Escherichia coli = experiment: Antibacterial activity against Escherichia coli MG1655 after 24 hrs by broth microdilution assay; type: functional, organism-based; conditions: K-12 substr. MG1655; summary of the method: as §1
Klebsiella pneumoniae = experiment: Antibacterial activity against Klebsiella pneumoniae ATCC 35657 after 24 hrs by broth microdilution assay; type: functional, organism-based; summary of the method: as §1
Acinetobacter baumannii = experiment: Antibacterial activity against Acinetobacter baumannii ATCC 19606 after 24 hrs by broth microdilution assay; type: functional, organism-based; conditions: ATCC 19606 = CIP 70.34 = JCM 6841; summary of the method: as §1
Staphylococcus aureus [1] = experiment: Antibacterial activity against Staphylococcus aureus Newman after 24 hrs by broth microdilution assay; type: functional; summary of the method: as §1
Pseudomonas aeruginosa = experiment: Antibacterial activity against Pseudomonas aeruginosa PAO1 after 24 hrs by broth microdilution assay; type: functional, organism-based; summary of the method: as §1
Enterococcus faecium = experiment: Antibacterial activity against Enterococcus faecium ATCC 19434 after 24 hrs by broth microdilution assay; type: functional; conditions: ATCC 19434, 24 h; summary of the method: as §1
Staphylococcus aureus [2] = experiment: Antibacterial activity against methicillin-resistant Staphylococcus aureus USA300 after 24 hrs by broth microdilution assay; type: functional; conditions: USA300, 24 h

Compound | MIC (Bacillus subtilis) | Activity (Shigella dysenteriae) | Activity (Salmonella typhimurium) | MIC (Enterococcus faecalis) | Activity (Escherichia coli) | Activity (Klebsiella pneumoniae) | Activity (Acinetobacter baumannii) | MIC (Staphylococcus aureus [1]) | Activity (Pseudomonas aeruginosa) | MIC (Enterococcus faecium) | MIC (Staphylococcus aureus [2])
CC(C)CCCc1c(O)ccc2c1O[C@@]1(C=C(Cl)C(=O)N1C)C2=O | 16 µg/mL (≈ 45.7 µM) | inactive | inactive | > 32 µg/mL | inactive | inactive | inactive | 4 µg/mL (≈ 11.4 µM) | inactive | > 32 µg/mL | 16 µg/mL (≈ 45.7 µM)
CC[C@H](C)CCCc1c(O)ccc(C(=O)c2cc(Cl)c(Cl)[nH]2)c1O | 0.5 µg/mL (≈ 1.35 µM) | inactive | inactive | 8 µg/mL (≈ 21.6 µM) | inactive | inactive | inactive | 1 µg/mL (≈ 2.7 µM) | inactive | 2 µg/mL (≈ 5.4 µM) | 2 µg/mL (≈ 5.4 µM)
CCCCCCc1c(O)ccc2c1O[C@]1(C2=O)C(Cl)=C(Cl)C(=O)N1C [ARMENIASPIROLE A] | 2 µg/mL (≈ 5.2 µM) | inactive | inactive | 16 µg/mL (≈ 41.6 µM) | inactive | inactive | inactive | 0.5 µg/mL (≈ 1.3 µM) | inactive | > 32 µg/mL | 0.5 µg/mL (≈ 1.3 µM)
CN[C@H](CC(C)C)C(=O)N[C@H]1C(=O)N[C@@H](CC(N)=O)C(=O)N[C@H]2C(=O)N[C@H]3C(=O)N[C@H](C(=O)N[C@H](C(=O)O)c4cc(O)cc(O)c4-c4cc3ccc4O)[C@H](O)c3ccc(c(Cl)c3)Oc3cc2cc(c3O[C@@H]2O[C@H](CO)[C@@H](O)[C@H](O)[C@H]2O[C@H]2C[C@](C)(N)[C@H](O)[C@H](C)O2)Oc2ccc(cc2Cl)[C@H]1O [VANCOMYCIN] | 0.25 µg/mL (≈ 0.173 µM) |  |  | 2 µg/mL (≈ 1.38 µM) |  |  |  |  |  |  | 
CC(C)CCCc1c(O)ccc2c1O[C@@]1(C=C(Cl)C(=O)N1)C2=O | > 32 µg/mL | inactive | inactive | > 32 µg/mL | inactive | inactive | inactive | > 32 µg/mL | inactive | > 32 µg/mL | > 32 µg/mL
CCCCCCc1c(O)ccc2c1O[C@]1(NC(=O)C(Cl)=C1Cl)C2=O | 8 µg/mL (≈ 21.6 µM) | inactive | inactive | > 32 µg/mL | inactive | inactive | inactive | 8 µg/mL (≈ 21.6 µM) | inactive | 32 µg/mL (≈ 86.4 µM) | 16 µg/mL (≈ 43.2 µM)
CC[C@H](C)CCCc1c(O)ccc2c1O[C@@]1(C=C(Cl)C(=O)N1C)C2=O | 8 µg/mL (≈ 22 µM) | inactive | inactive | > 32 µg/mL | inactive | inactive | inactive | 2 µg/mL (≈ 5.5 µM) | inactive | > 32 µg/mL | 8 µg/mL (≈ 22 µM)
CC[C@H](C)CCCc1c(O)ccc2c1O[C@]1(C2=O)C(Cl)=C(Cl)C(=O)N1C [ARMENIASPIROLE C] | 2 µg/mL (≈ 5.02 µM) | inactive | inactive | > 32 µg/mL | inactive | inactive | inactive | 0.5 µg/mL (≈ 1.26 µM) | inactive | > 32 µg/mL | 0.5 µg/mL (≈ 1.26 µM)
CC(C)CCCc1c(O)ccc2c1O[C@]1(C2=O)C(Cl)=C(Cl)C(=O)N1C [ARMENIASPIROLE B] | 4 µg/mL (≈ 10.4 µM) | inactive | inactive | 32 µg/mL (≈ 83.3 µM) | inactive | inactive | inactive | 0.5 µg/mL (≈ 1.3 µM) | inactive | > 32 µg/mL | 2 µg/mL (≈ 5.2 µM)
CC(C)CCCc1c(O)ccc(C(=O)c2cc(Cl)c(Cl)[nH]2)c1O | 0.5 µg/mL (≈ 1.4 µM) | inactive | inactive | 8 µg/mL (≈ 22.5 µM) | inactive | inactive | inactive | 1 µg/mL (≈ 2.81 µM) | inactive | 2 µg/mL (≈ 5.61 µM) | 1 µg/mL (≈ 2.81 µM)
CC[C@H](C)CCCc1c(O)ccc2c1O[C@]1(NC(=O)C(Cl)=C1Cl)C2=O | 8 µg/mL (≈ 20.8 µM) | inactive | inactive | 32 µg/mL (≈ 83.3 µM) | inactive | inactive | inactive | 8 µg/mL (≈ 20.8 µM) | inactive | 32 µg/mL (≈ 83.3 µM) | 8 µg/mL (≈ 20.8 µM)
CCCCCCc1c(O)ccc(C(=O)c2cc(Cl)c(Cl)[nH]2)c1O | 0.5 µg/mL (≈ 1.4 µM) | inactive | inactive | 2 µg/mL (≈ 5.61 µM) | inactive | inactive | inactive | 1 µg/mL (≈ 2.81 µM) | inactive | 2 µg/mL (≈ 5.61 µM) | 1 µg/mL (≈ 2.81 µM)
CC[C@H](C)CCCc1c(O)ccc2c1O[C@@]1(C=C(Cl)C(=O)N1)C2=O | 16 µg/mL (≈ 45.7 µM) | inactive | inactive | > 32 µg/mL | inactive | inactive | inactive | > 32 µg/mL | inactive | > 32 µg/mL | > 32 µg/mL
CCCCCCc1c(O)ccc2c1O[C@@]1(C=C(Cl)C(=O)N1)C2=O | > 32 µg/mL | inactive | inactive | > 32 µg/mL | inactive | inactive | inactive | > 32 µg/mL | inactive | > 32 µg/mL | > 32 µg/mL
CC(C)CCCc1c(O)ccc2c1O[C@]1(NC(=O)C(Cl)=C1Cl)C2=O | 16 µg/mL (≈ 43.2 µM) | inactive | inactive | > 32 µg/mL | inactive | inactive | inactive | 8 µg/mL (≈ 21.6 µM) | inactive | > 32 µg/mL | 16 µg/mL (≈ 43.2 µM)
CCCCCCc1c(O)ccc2c1O[C@@]1(C=C(Cl)C(=O)N1C)C2=O | 8 µg/mL (≈ 22.9 µM) | inactive | inactive | > 32 µg/mL | inactive | inactive | inactive | 4 µg/mL (≈ 11.4 µM) | inactive | > 32 µg/mL | 8 µg/mL (≈ 22.9 µM)
